Source: PubChem
Only some compounds are listed: those with a hit (about 1.3% of all), similar ones and a draw of the others.
Diaphorase act = compounds boosting diaphorase resazurin reduction – biochemical, uHTS, resorufin fluorescence, counter-screen for diaphorase-coupled primary assays, primary screen. activation factor at 20 µM. AID 1229, 2008. hit rate 0.005% among 190,000. Diaphorase/resazurin coupled assay, 16 min; hits give high values; 1 = vehicle wells, 0 = NADH-free wells;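 active = diaphorase activity raised at least twofold by the compound at 20 µM; inactive = activation factor below 2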
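Material: purified diaphorase enzyme from Clostridium kluyveri / Medium: HEPES pH 7.4 buffer with MgCl2 and Tween 20 / Schedule: enzyme reaction of 16 min at room temperature / Measured by: resorufin fluorescence, excitation 544 nm, emission 590 nm / Evaluation: rise in resorufin formation, marking diaphorase activation or chemical reduction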
Diaph inh CS = diaphorase inhibitors and chemical oxidizers, primary screen, counter-screen for diaphorase-coupled primary assays, biochemical, uHTS, resorufin fluorescence; hit rate 0.69% among 190,000; diaphorase resazurin-to-resorufin fluorescence, NADH, 16 min; bacterial (C. kluyveri) enzyme, not human; inhibition, % at 20 µM; AID 1217, 2008;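 active = primary screen inhibition at 20 µM above a set limit, cut at about 50% in these data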;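 note: plate controls were DMSO with full reaction for no effect and wells lacking NADH for full effect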
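Assay system: diaphorase enzyme from Clostridium kluyveri; Input: enzyme working solution with 0.14 U/mL diaphorase; Timing: 16 min at room temperature; Technique: resorufin fluorescence, excitation 544 nm, emission 590 nm; Benchmarks: positive control minus NADH, DMSO neutral control.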
PfG6PD inh = PfG6PD enzyme inhibitors, primary screen, biochemical, fluorescence intensity, uHTS. glucose-6-phosphate dehydrogenase-6-phosphogluconolactonase (Plasmodium falciparum 3D7). PfGluPho enzyme, NADPH resazurin-diaphorase fluorescence. inhibition, % at 20 µM. hit rate 0.78% among 350,000. AID 504690, 2011;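 active = inhibition reaching at least a set limit at 20 µM in the primary screen, cut at about 59% in these data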;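 note: 0% = DMSO wells with substrate and 100% = DMSO wells lacking glucose-6-phosphate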
HKDC1 inhibitor = HKDC1 hexokinase inhibitors, primary screen, biochemical, fluorescence, uHTS; hit rate 0.16% among 340,000; AID 493160, 2011; Q2TB90; recombinant HKDC1, G6PDH/diaphorase resazurin coupled fluorescence; inhibition, % at 20 µM;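 active = inhibition above about 35% when tested at 20 µM, limit read from the data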;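 note: plate controls were DMSO wells with enzyme for no effect and DMSO wells lacking enzyme for full effect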
Target sequence (Q2TB90 whole entry, looked up): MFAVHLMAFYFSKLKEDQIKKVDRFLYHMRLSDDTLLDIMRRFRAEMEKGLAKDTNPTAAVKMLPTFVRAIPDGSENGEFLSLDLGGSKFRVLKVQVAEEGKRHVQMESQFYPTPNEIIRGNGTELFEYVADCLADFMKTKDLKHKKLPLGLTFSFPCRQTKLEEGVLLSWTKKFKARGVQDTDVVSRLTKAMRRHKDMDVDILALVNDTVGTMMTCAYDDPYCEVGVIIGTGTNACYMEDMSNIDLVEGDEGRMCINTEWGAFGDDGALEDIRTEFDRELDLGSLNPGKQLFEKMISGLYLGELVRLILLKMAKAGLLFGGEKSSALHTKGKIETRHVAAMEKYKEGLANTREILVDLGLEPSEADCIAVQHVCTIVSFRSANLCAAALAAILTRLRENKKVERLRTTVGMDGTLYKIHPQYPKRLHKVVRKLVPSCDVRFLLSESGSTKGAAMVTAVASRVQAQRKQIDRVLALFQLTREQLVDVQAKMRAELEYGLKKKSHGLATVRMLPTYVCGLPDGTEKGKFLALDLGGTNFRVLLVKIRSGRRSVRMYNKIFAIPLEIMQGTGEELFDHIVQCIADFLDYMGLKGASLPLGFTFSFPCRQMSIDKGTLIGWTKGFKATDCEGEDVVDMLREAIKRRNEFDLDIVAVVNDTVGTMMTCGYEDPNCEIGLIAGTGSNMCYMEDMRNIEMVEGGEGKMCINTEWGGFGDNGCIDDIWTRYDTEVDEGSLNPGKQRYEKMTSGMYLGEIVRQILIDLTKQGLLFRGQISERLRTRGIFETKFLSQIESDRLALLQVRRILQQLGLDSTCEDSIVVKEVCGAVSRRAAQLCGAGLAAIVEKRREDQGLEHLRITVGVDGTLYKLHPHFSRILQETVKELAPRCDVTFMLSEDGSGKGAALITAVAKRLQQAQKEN
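Test system: recombinant HKDC1 (HK5) hexokinase enzyme, produced in-house / Doses: 20 µM test compound, 1% DMSO / Timing: 90 min, room temperature / Detection: G6PDH/diaphorase-coupled fluorescence, 1 mM NADP, 100 µM resazurin, 525/613 nm / Control set: DMSO wells with and without enzyme mix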
Tb hexokinase = Trypanosoma brucei hexokinase 1 inhibitors, primary screen, biochemical, G6PDH-coupled NADH absorbance, MLSCN library | hit rate 0.11% among 220,000 | inhibition, % at 10 µM | recombinant TbHK1, G6PDH-coupled NADH A340 | hexokinase 1 [Trypanosoma brucei];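 active = inhibition of 50% or more in the single-dose primary screen; inactive = inhibition below 50%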
G6PDH counter = L. mesenteroides G6PDH inhibitors, counter-screen for G6PDH-coupled screening assays, biochemical, Leuconostoc mesenteroides enzyme. glucose-6-phosphate dehydrogenase [Leuconostoc mesenteroides]. Purified L. mesenteroides G6PDH, diaphorase/resazurin coupled fluorescence, 45 min. inhibition, % at 5 µM. hit rate 0.12% among 200,000. AID 1020, 2008; in the data active = inhibition above about 50%
* hit, by the source's call; . = no result shown.

SMILES	Diaphorase act	Diaph inh CS	PfG6PD inh	HKDC1 inhibitor	Tb hexokinase	G6PDH counter
COC(=O)c1ccc(CSc2nc3ccccc3[nH]2)o1	0.9	7.1	8.6	-0.2	-2.8	4.4
COc1ccc2c(c1)CCc1sc(NC(=O)c3ccco3)nc1-2	0.5	54.8*	47.4	18.9	-1.5	15.8
O=C(NC(=S)N(CC1CCC1)CC1CCCO1)c1cccc([N+](=O)[O-])c1 (stereo not given)	0.9	11.4	-7.5	-7.3	-8.2	8.8
Cn1c(SCc2ccccc2)nccc1=O	.	.	-12.1	7.8	.	.
CCOC(=O)CCCNC(=O)CSc1nc2ccc(OCC)cc2[nH]1	0.5	53.6*	8.2	-4.7	3.1	0.4
Cc1ccccc1CN(C)C(=O)CNC(=O)c1ccc2ccccc2c1	.	.	7.8	-7.1	.	.
CCNc1cc(Nc2c(C)n(C)n(-c3ccccc3)c2=O)c([N+](=O)[O-])c2nonc12	.	.	-4.9	-1.2	-38.2	.
Oc1ccccc1N=Cc1c(O)ccc2ccccc12	.	.	7.1	10.5	4.6	.
COc1cccc(CSc2nc(N)cc(N)n2)c1	.	.	-18.4	4.7	.	.
CC(C)C(=O)NC(c1ccccc1)c1cc([N+](=O)[O-])c2cccnc2c1O (stereo not given)	0.6	39.4	44.1	13.6	14.8	55.0*
CC(=O)Nc1ncc(Cc2ccc(Cl)cc2Cl)s1	1.1	-8.8	-4.4	-4.7	-3.2	28.5
CN1CCC(N(C)C(=O)CCc2nc3ccccc3n2-c2ccccc2)CC1	0.3	73.8*	3.9	-0.7	5.5	2.8
O=C(Nc1ccc(Nc2ccccc2)cc1)c1cc([N+](=O)[O-])ccc1Cl	.	.	20.4	-0.5	.	.
COc1ccc(NS(=O)(=O)c2ccc(C)c(NC(=O)c3ccc(C)c(S(=O)(=O)N4CCOCC4)c3)c2)cc1	0.5	50.4*	15.3	12.5	-3.7	8.3
N/C(COc1ncn(-c2ccccc2)n1)=N\S(=O)(=O)c1ccc(Cl)cc1Cl	0.4	60.9*	15.6	-7.8	0.3	12.4
COc1cc2cc(C(=O)N3CCOCC3)cc(-c3ccc(C)cc3)c2cc1OC	.	.	-6.7	4.5	.	.
Cc1snc(SCC(=O)c2ccc([N+](=O)[O-])cc2)c1C#N	0.8	18.6	62.2*	-3.3	-1.5	-8.5
Cc1ccc(-c2csc(NC(=O)c3cccc(C)c3)c2C(=O)O)cc1	.	.	47.3	12.9	.	.
C#CCOCCOCCOCCNc1nc(N2CCN(C(=O)CCCCCCCCCCNC(=O)[C@H](CCCCN)n3cc(C)nn3)CC2)nc(N2CCN(C(=O)CCCCCCCCCCNC(=O)[C@H](CCCCN)n3cc(CCCC(=O)O)nn3)CC2)n1	.	.	59.4*	-10.7	.	.
CC(C)[C@H](NC(N)=O)C(=O)NCCc1ccc(Cl)cc1	0.3	66.8*	-17.5	11.8	3.7	-1.8
CCOC(=O)c1ccc(N2C(=O)C=CC2=O)cc1	1	-0.8	65.7*	-3.4	-2.8	8.7
CN(c1nc2ccccc2nc1Cl)S(=O)(=O)c1ccccc1	.	.	43.8	-3.9	.	.
C=CCNC(=O)C1CC1(c1cccc(C)c1)c1cccc(C)c1 (stereo not given)	.	.	6.8	-0.5	.	.
Cc1ccc(NCc2ccc(O)c3ncccc23)cc1C	0.2	78.2*	32.7	-12.0	-5.5	43.1
c1coc(C2Nc3cccc4cccc(c34)N2)c1	0.3	69.9*	.	.	-30.8	21.3
SMILES	Diaphorase act	Diaph inh CS	PfG6PD inh	HKDC1 inhibitor	Tb hexokinase	G6PDH counter
COc1cccc(/C=N/Nc2ccc([N+](=O)[O-])cn2)c1O	.	.	-14.1	35.8*	.	.
CCn1ccnc1CN(C)C(=O)c1ccc(OC2CCN(CCc3ccccc3)CC2)cc1	.	.	-7.7	-8.4	.	.
CNC(=O)c1c(C)[nH]c(=S)c(C#N)c1-c1ccco1	.	.	56.2	-3.7	-18.4	.
CCCn1c(N)c(N(CCOC)C(=O)c2ccc(N(C)S(=O)(=O)c3ccc(C)cc3)cc2)c(=O)[nH]c1=O	.	.	4.2	-5.8	.	.
COc1ccccc1C(=O)OCC(=O)NC12CC3CC(CC(C3)C1)C2	.	.	-0.7	-1.8	.	.
O=c1[nH]c(/C=C2\C=Nc3ccccc32)c(O)n1Cc1ccccc1F	0.3	69.3*	13.6	1.1	-2.7	5.7
O=C(NCC(=O)N1CCN(c2ccccc2O)CC1)c1ccc2c(c1)OCO2	.	.	10.1	3.4	.	.
O=c1ccc2cc3c([nH]c4ccc(Br)cc43)oc-2c1O	0.2	75.8*	.	.	7.8	15.9
S=C(Nc1cc(Cl)ccc1Cl)Nn1cnnc1	.	.	53.9	-7.3	-5.0	.
CCC1CCCCN1CCCNC(=O)c1nn(C)c2c1CS(=O)(=O)c1ccccc1-2 (stereo not given)	.	.	-4.4	4.2	.	.
CCN(CC)CCN1C(=O)C(O)=C(C(=O)c2ccco2)C1c1ccccn1 (stereo not given)	0.4	60.4*	10.5	1.0	-24.4	9.7
Cc1[nH]n(-c2ccccc2)c(=O)c1/C=N/NC(=O)COc1ccccc1[N+](=O)[O-]	0.5	52.9*	-35.0	-12.3	-18.7	-0.7
Cc1cccc(NC(=O)CSc2nnc(-c3ccco3)c(-c3ccco3)n2)c1	0.5	48.6	27.2	9.5	-16.5	24.2
CC(C)c1cccc(-c2ccc3c(c2)S(=O)(=O)c2cccc(C(=O)NCc4ccccc4Cl)c2C3=O)c1	.	.	-23.8	-6.1	.	.
Cc1cc(C)c2c(=O)n(CC(=O)NCCCN3CCN(c4ccccc4F)CC3)sc2n1	1	-0.6	98.5*	-0.2	12.3	-7.9
CCOC(=O)c1c(S(=O)(=O)NC2CCN(C(=O)OCC)CC2)c(C)n(C)c1C	.	.	-18.5	-4.4	.	.
C=CCOc1ccccc1CNc1ccc2[nH]c(=O)[nH]c2c1	0.6	41.9	55.8	-2.5	-5.8	5.2
COc1ccc(NC(=O)c2ccc3c(c2)N(C)CCS3)cc1	.	.	23.0	6.7	.	.
COc1cc(OC)c2c(=O)cc(-c3ccccc3)oc2c1	0.4	55.4*	7.5	11.9	-26.8	8.3
O=C1/C(=C/c2ccc(O)c(O)c2)SC(=S)N1Nc1ccccc1	0.4	56.1*	-2.0	9.1	21.2	4.2
O=C(O)Cc1ccc(C(=O)c2ccc(Cl)cc2Cl)s1	0.2	83.0*	-0.9	-6.7	1.9	12.7
COc1ccc(S(=O)(=O)Nc2cc3c4c(c2)CC(=O)N4CCC3)cc1OC	.	.	-6.1	.	.	.
Brc1c(NC2=NCCN2)ccc2nccnc12	0.4	59.0*	.	.	-10.7	25.9
